ChEMBL document CHEMBL4138070, “Synthesis and biological evaluation of (-)-kunstleramide and its derivatives” (Medchemcomm, 2017)

Experiments:
Format in all cases: functional, cell-based
[1] = test system: MCF7; assay: Antiproliferative activity in human MCF7 cells assessed as reduction in cell number incubated for 48 hrs by SRB assay; details: MCF7, 48 h
How it was run: (§1)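 Cell lines from ATCC, kept in DMEM with 10% FBS and 1% penicillin–streptomycin at 37 °C under 5% CO2. Seeded from 5×10^4 cells/ml suspension, grown 24 h, then treated with 1, 10, 50 and 100 μM for 48 h. Fixed with cold 10% TCA 1 h at 4 °C, stained with 0.057% SRB, dye dissolved in 10 mM Tris, read at 510 nm. IC50 is 50% cell-number decrease versus untreated control, from regression.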

[2] = test system: A549; assay: Antiproliferative activity in human A549 cells assessed as reduction in cell number incubated for 48 hrs by SRB assay; details: A549, 48 h; how it was run: as §1
[3] = test system: IMR-32; assay: Antiproliferative activity in human IMR32 cells assessed as reduction in cell number incubated for 48 hrs by SRB assay; details: IMR-32, 48 h; how it was run: as §1
[4] = test system: HeLa; assay: Antiproliferative activity in human HeLa cells assessed as reduction in cell number incubated for 48 hrs by SRB assay; how it was run: as §1

Row | IC50 [1] [µM] | IC50 [2] [µM] | IC50 [4] [µM] | Compound | IC50 [3] [µM]
1 | 26.2 | 24.4 | 14.1 | COc1ccc(C[C@@H](O)/C=C/C=C/C(=O)N2CCCC2)cc1OC | 12
2 | 14.7 | 9.92 | 12.6 | COc1ccc(C[C@@H](O)/C=C/C=C/C(=O)N2CCN(c3ncccn3)CC2)cc1OC | 10.8
3 | 23.6 | 8.13 | 23.6 | COc1ccc(C[C@@H](O)/C=C/C=C/C(=O)N2CCN(c3ccccn3)CC2)cc1OC | 11.1
4 | 11.5 | 15.7 | 11.7 | CCN1CCN(C(=O)/C=C/C=C/[C@H](O)Cc2ccc(OC)c(OC)c2)CC1 | 10.8
5 | 20.2 | 18 | 20.6 | COc1ccc(C[C@@H](O)/C=C/C=C/C(=O)N2CCSCC2)cc1OC | 16.1
6 | 17.1 | 22.2 | 16.5 | COc1ccc(C[C@@H](O)/C=C/C=C/C(=O)N2CCN(C)CC2)cc1OC | 18.9
7 | 12 | 14.2 | 9.75 | COc1ccc(C[C@@H](O)/C=C/C=C/C(=O)N2CCN(c3ccccc3)CC2)cc1OC | 9.43
8 | 16.2 | 17.9 | 16.4 | COc1ccc(C[C@@H](O)/C=C/C=C/C(=O)N2CCOCC2)cc1OC | 20.4
9 | 12.5 | 10.6 | 10.5 | COc1ccc(C[C@@H](O)/C=C/C=C/C(=O)N2CCN(C(c3ccccc3)c3ccccc3)CC2)cc1OC | 11.9

Second part, the compound before the results:

Row | Compound | IC50 [1] [µM] | IC50 [2] [µM] | IC50 [4] [µM] | IC50 [3] [µM]
10 | COc1ccc(C[C@@H](O)/C=C/C=C/C(=O)NCc2cc(OC)c(OC)c(OC)c2)cc1OC | 15.3 | 19.2 | 10.7 | 13.4
11 | COc1ccc(C[C@@H](O)/C=C/C=C/C(=O)N2CCCCC2)cc1OC | 39.5 | 16.4 | 14.1 | 11
12 | COc1ccc(C[C@@H](O)/C=C/C=C/C(=O)NCc2ccccc2)cc1OC | 33.6 | 17.1 | 12.9 | 16.6
13 | COc1ccc(C[C@@H](O)/C=C/C=C/C(=O)N2CCN(Cc3ccc4c(c3)OCO4)CC2)cc1OC | 12.3 | 7.58 | 8.25 | 8.23
14 | COc1ccc(C[C@@H](O)/C=C/C=C/C(=O)NCc2ccc(Cl)cc2)cc1OC | 18.1 | 16.5 | 13.4 | 15.7
15 | COc1ccc(CNC(=O)/C=C/C=C/[C@H](O)Cc2ccc(OC)c(OC)c2)cc1 | 26.6 | 16.8 | 9.45 | 17.4
16 | CCNC(=O)/C=C/C=C/[C@H](O)Cc1ccc(OC)c(OC)c1 | 12.9 | 13.8 | 14.6 | 9.43
17 | COc1ccc(/C=C\c2cc(OC)c(OC)c(OC)c2)cc1O [COMBRETASTATIN A4] | 4.63 | 6.45 | 5.36 | 5.72
18 | O=C(/C=C/C=C/c1ccc2c(c1)OCO2)N1CCCCC1 [PIPERINE] | 13 | 11.9 | 19.2 | 10.2
